Screens: PubChem, The Scripps Research Institute Molecular Screening Center
TAAR1 ag: human TAAR1 agonists, primary screen, Fluo-8 calcium fluorescence, CHO RD-HGA16 cells. vehicle wells 0%, saturating PEA agonist 100%. activation, % at 3 µM. 360,000 compounds, 0.99% hits;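 active means activation above the mean activation of all test compounds in the run plus 3 SD, cut at about 38% in these data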
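Benchmarks: low control DMSO, high control PEA (EC100); System: CHO RD-HGA16 cells carrying human TAAR1 plus Gα16; Detection: Fluo-8 fluorescence, 5 s baseline then 140 s kinetic read; Schedule: 17-24 h plating, Fluo-8 75 min 37 °C, 30 min RT; Read-out basis: % activation from peak over basal fluorescence ratio, DMSO-to-PEA scaled.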
CHO parental Ca: ATP-evoked calcium signal inhibitors, parental CHO, primary screen, counter-screen for OX1R antagonist project, cell-based, fluorescence, Fluo-8 calcium dye | parental CHO-K1, ATP-induced calcium, Fluo-8 fluorescence | inhibition, % at 5.6 µM | 330,000 compounds, 0.63% hits | AID 463079, 2010;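 active means inhibition above that plate's mean sample inhibition plus 3 SD, cut at about 26% in these data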;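 further: 0% = ATP-challenged DMSO wells and 100% = DMSO wells without ATP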
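Test system: untransfected parental CHO cell line; also added: ATP stimulus; dosing: 5.6 µM, single dose; signal: calcium-sensitive Fluo-8 fluorescence; measure: percent inhibition of ATP-evoked calcium rise, normalized to controls; benchmarks: low control ATP plus DMSO, high control DMSO only; replication: one well per compound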
TAAR1 antag: human TAAR1 antagonists, primary screen, Fluo-8 calcium fluorescence, CHO RD-HGA16 cells | Trace amine-associated receptor 1 (Homo sapiens), Q96RJ0 | antagonist | inhibition, % at 3 µM | 360,000 compounds, 1.5% hits;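 active means inhibition above a per-plate cutoff, the mean inhibition of test compounds on that plate plus 3 SD, cut at about 49% in these data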;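 further: 0% = DMSO plus EC80 beta-PEA response and 100% = DMSO alone without agonist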
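Material: CHO RD-HGA16 cells bearing hTAAR1; compound dosing: one-point dosing, 3 µM nominal final; schedule: dye loading 75 min at 37 °C, then 30 min room temperature; measured by: calcium fluorescence with Fluo-8; control set: vehicle and agonist controls; replication: n of 1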
OX1R antag-1: OX1R (HCRTR1) antagonists, primary screen, fluorescence, CHO/OX1R cells, Fluo-8 calcium, orexin A. AID 434989, 2010. inhibition, % at 5 µM. Fluo-8 calcium fluorescence. 330,000 compounds, 0.43% hits;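 active means inhibition above its plate's threshold, mean inhibition of all tested compounds on the plate plus 3 SD, cut at about 37% in these data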;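 further: 0% = orexin A challenge wells and 100% = SB-334867-A antagonist wells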
Target sequence (O43613 whole entry, looked up): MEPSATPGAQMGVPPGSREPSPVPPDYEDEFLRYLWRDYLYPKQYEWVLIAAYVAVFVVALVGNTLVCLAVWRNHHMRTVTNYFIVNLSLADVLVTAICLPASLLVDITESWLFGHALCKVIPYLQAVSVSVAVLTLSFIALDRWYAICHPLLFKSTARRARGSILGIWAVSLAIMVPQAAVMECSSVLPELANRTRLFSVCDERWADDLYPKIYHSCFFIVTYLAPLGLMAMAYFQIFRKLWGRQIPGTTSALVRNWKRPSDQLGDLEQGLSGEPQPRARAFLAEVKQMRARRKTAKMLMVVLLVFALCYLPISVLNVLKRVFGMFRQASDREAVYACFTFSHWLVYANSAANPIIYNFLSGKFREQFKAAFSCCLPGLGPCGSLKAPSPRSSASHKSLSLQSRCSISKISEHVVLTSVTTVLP
GPR7 antag: GPR7 receptor antagonists, primary screen, cell-based, fluorescence, single concentration | GPR7-expressing cells, fluorescence antagonist assay | 290,000 compounds, 1.1% hits | inhibition, % at 4.4 µM; in the data active means inhibition above about 16%, passing the limit was not always enough;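 further: cells stimulated with the agonist NPW; 0% = agonist with vehicle and 100% = vehicle without agonist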
OX1R antag-2: antagonists of human orexin 1 receptor (OX1R); OX1R-expressing cells, FRET antagonist read-out; inhibition, % at 6.6 µM; AID 485270, 2010; Orexin/Hypocretin receptor type 1 (Homo sapiens), O43613; 330,000 compounds, 1.8% hits; in the data active means inhibition mostly above about 38%, no sharp cut-off; inactive means mostly below about 40%;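 further: 0% = agonist challenge alone and 100% = reference antagonist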
OX1R Fluo8 conf: OX1R (HCRTR1) antagonists, confirmation, fluorescence, CHO/OX1R cells, Fluo-8 calcium, orexin A; shares compounds with OX1R antag-1; orexin A calcium Fluo-8 fluorescence; inhibition, % at 5 µM; 1,100 compounds, 38% hits; AID 492963, 2010; in the data active means inhibition above about 29%;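 further: 0% = agonist challenge alone and 100% = reference antagonist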
CHO Ca counter: ATP-evoked calcium inhibition in parental CHO, counter-screen for OX1R antagonist project, cell-based, fluorescence, CHO-K1, triplicate | 1,100 compounds, 9.3% hits | AID 492965, 2010 | inhibition, % at 5.6 µM | shares compounds with OX1R antag-1 | ATP-induced calcium, Fluo-8 fluorescence;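 active means inhibition above a per-plate limit, the mean inhibition of that plate's test compounds plus 3 SD, cut at about 25% in these data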;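 further: 0% = ATP challenge with DMSO and 100% = DMSO without ATP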
OX1R HTRF confirm: OX1R (HCRTR1) antagonists, confirmation, cell-based, HTRF | shares compounds with OX1R antag-2 | OX1R-expressing cells, HTRF antagonist assay | inhibition, % at 6.6 µM | 1,800 compounds, 49% hits | AID 492964, 2010; in the data active means inhibition above about 55%;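 further: CHO cells expressing OX1R stimulated with orexin A at about EC80; 0% = agonist challenge alone and 100% = reference antagonist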
CHO-K1 HTRF: signal inhibition in parental CHO-K1 cells, counter-screen for OX1R antagonist project, cell-based, HTRF | inhibition, % at 6.6 µM | HTRF counterscreen | 1,800 compounds, 48% hits | shares compounds with OX1R antag-2; in the data active means inhibition above about 17%;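 further: 0% = agonist challenge with vehicle and 100% = vehicle alone without agonist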
* marks the source's active call; other numbers are inactive results; / = no result given. An excerpt weighted towards active compounds, which were near 4.6% of everything screened.

SMILES	TAAR1 ag	CHO parental Ca	TAAR1 antag	OX1R antag-1	GPR7 antag	OX1R antag-2	OX1R Fluo8 conf	CHO Ca counter	OX1R HTRF confirm	CHO-K1 HTRF
Cc1nn(C)c(C)c1N=Cc1c(O)ccc2ccccc12	9	-14	-4	43*	-15	83*	1	-3	77*	11
CC(C)(C)NC(=O)C(Cc1ccccc1)NS(=O)(=O)c1cccc2nsnc12 (centres undefined)	0	-17	2	36	-14	116*	19	-9	80*	17*
CC(Sc1ccc(Cl)cc1)C(=O)NNC(=O)c1ccccc1O (centres undefined)	0	-11	-3	30	-8	66*	32*	-5	75*	2
N#CCC(=O)Nc1ccc(C(=O)Nc2ccc3c(c2)OCO3)cc1	7	-12	-3	67*	/	67*	16	3	31	4
Cc1nn2c(nc1=O)SCC(c1ccccc1)=N2	6	-2	5	-15	-9	145*	/	/	39	62*
O=C(C1CCCN1S(=O)(=O)c1cccc2cccnc12)N1CCn2c1nc1ccccc12 (centres undefined)	/	-6	/	45*	-9	96*	53*	-5	90*	2
O=C(Nc1ccnn1C1CCN(C(=O)CCc2ccc(F)cc2)CC1)C1CCOC1 (centres undefined)	1	0	-9	-6	-10	19	/	/	/	/
Fc1cccc(Nc2nc3ccccc3n3cnnc23)c1	-1	0	-3	36	-4	53*	37*	0	86*	6
O=C1CCCc2[nH]c3cccc(/C(=C/c4ccccc4)c4ccccc4)c3c21	5	4	16	39	-7	48	19	0	/	/
C#CCN1C(=O)[C@]2(OC[C@@H]3Cc4ccccc4[C@@H]3C=C2C)c2ccccc21	1	/	16	/	/	/	/	/	/	/
CCn1c2ccccc2c2nc3ccccc3nc21	/	-5	/	27	-5	93*	43*	-11	93*	-6
CN1N=C(C(=O)N=c2sc3ccccc3n2C)CCC1=O	1	/	5	/	/	/	/	/	/	/
COc1ccc(N=C(N)SCc2ccccn2)cc1	7	-14	-18	-8	12	-6	/	/	/	/
Cc1cc(SCC(=O)c2ccc3c(c2)OCO3)nc2ccccc12	6	-21	-4	36	7	59*	11	-9	87*	-2
CN(Cc1ccccc1)C(=O)c1[nH]cnc1C(=O)N[C@@H](Cc1ccccc1)C(=O)OC(C)(C)C	10	-28	20	35	-1	77*	43*	-11	77*	2
O=C(Nc1ccc(F)c(F)c1)C1CCCN1S(=O)(=O)c1ccc(F)cc1 (centres undefined)	1	9	14	37*	2	74*	42*	-15	70*	0
CC(C)c1ccc(NC(=O)C2(C)Cc3c(-c4cccc(C(N)=O)c4)ccnc3O2)cc1 (centres undefined)	7	/	-17	/	/	/	/	/	/	/
NC(=O)c1c(NC(=O)c2cc3ccccc3o2)sc2c1CCC2	3	-8	9	22	-7	106*	5	9	85*	14
O=C(N/N=C/C(Br)=C/c1ccccc1)c1cc(-c2ccco2)[nH]n1	12	-12	31	26	1	73*	50*	7	87*	9
CCOC(=O)/C=c1\s/c(=C(\C#N)C(=O)NC)n(-c2ccccc2)c1=O	-1	-4	16	-11	-14	40	/	/	/	/
COc1ccc(/C=N/NC(=O)c2ccc3ccccc3c2)cc1OS(=O)(=O)c1ccc(NC(C)=O)cc1	12	18	74*	60*	24	63*	41*	13	53	-1
O=c1c2ccccc2c2ccccc2c(=O)n1Nc1ccccc1	4	/	-19	/	/	/	/	/	/	/
CC12CCC(=O)N1C(C(=O)Nc1cc(Cl)ccc1N1CCCC1)CS2 (centres undefined)	15	-28	-14	-18	/	3	/	/	/	/
O=[N+]([O-])c1cccc(-c2nc(-c3cccs3)c(-c3cccs3)[nH]2)c1	5	9	58*	38	-4	99*	13	-3	74*	7
COc1cc(OC)c(NC(=O)c2ccccc2F)cc1Cl	3	-7	3	30	-1	89*	35*	-9	82*	9
SMILES	TAAR1 ag	CHO parental Ca	TAAR1 antag	OX1R antag-1	GPR7 antag	OX1R antag-2	OX1R Fluo8 conf	CHO Ca counter	OX1R HTRF confirm	CHO-K1 HTRF
Cc1ccc(N=Cc2sc(O)c3ccccc23)cc1	25	8	25	35	-12	31	24	19	/	/
O=C(c1cccc(N2CCNC2=O)c1)N1CCCC(Nc2cccc(F)c2)C1 (centres undefined)	1	-9	-13	33	-4	98*	68*	-4	71*	-31
CC(=O)Cc1nsc(NC(=O)c2ccc(-c3ccccc3Cl)o2)n1	6	-26	6	61*	-2	80*	3	8	40	7
COc1ccc2oc(C(=O)Nc3nc4ccccc4[nH]3)c(C)c2c1	5	-6	12	31	-12	53*	-2	-4	28	9
O=C(Nn1cnnc1)c1cc([N+](=O)[O-])cc([N+](=O)[O-])c1	-1	-6	-10	-9	-8	113*	/	/	66*	84*
S=C(Nc1ccc(Br)cc1)NC1CCCC1	15	0	-1	7	-7	17	/	/	/	/
O=C(NC1CC1)c1cc2c(F)cccc2s1	10	-3	10	-5	-14	14	/	/	/	/
